Measurements taken from ChEMBL document CHEMBL4304816, “A Novel Biphenyl-based Chemotype of Retinoid X Receptor Ligands Enables Subtype and Heterodimer Preferences” (ACS Med Chem Lett, 2019).
Values after ≈ are worked out from the molar mass of the structure shown. Active and inactive are the calls of the source. The rule behind the calls is not given here.

Assays:
[1] = biological target: T1, Retinoic acid receptor RXR-alpha (Homo sapiens, UniProt P19793); assay: Agonist activity at Gal4-LBD fused RXRalpha (unknown origin) expressed in HEK293T cells after 14 to 16 hrs by dual-Glo luciferase assay; format: cell-based
T1 sequence (P19793 whole entry): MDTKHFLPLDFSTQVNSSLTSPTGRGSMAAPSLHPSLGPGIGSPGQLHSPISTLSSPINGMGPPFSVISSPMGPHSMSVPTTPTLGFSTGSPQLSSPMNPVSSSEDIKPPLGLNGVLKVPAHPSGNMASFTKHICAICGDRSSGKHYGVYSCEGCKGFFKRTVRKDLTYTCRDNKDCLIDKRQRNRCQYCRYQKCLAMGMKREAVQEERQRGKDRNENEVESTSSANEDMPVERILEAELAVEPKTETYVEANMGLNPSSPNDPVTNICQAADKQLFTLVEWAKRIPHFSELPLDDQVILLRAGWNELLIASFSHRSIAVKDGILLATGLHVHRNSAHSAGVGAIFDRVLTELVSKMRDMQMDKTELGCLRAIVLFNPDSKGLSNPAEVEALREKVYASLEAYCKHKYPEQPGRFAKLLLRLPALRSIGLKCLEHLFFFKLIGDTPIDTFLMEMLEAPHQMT
Outline: (§1)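 Gal4-hybrid RXRα/β/γ reporter gene assays in HEK293T cells. Fold activation is the maximal fold activation versus 0.1% DMSO.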

[2] = biological target: T2, Retinoic acid receptor RXR-beta (Homo sapiens) (UniProt P28702); assay: Agonist activity at Gal4-LBD fused RXRbeta (unknown origin) expressed in HEK293T cells at 0.1 to 3 uM after 14 to 16 hrs in presence of RXR antagonist HX531 by dual-Glo luciferase reporter gene assay; format: cell-based
T2 sequence (whole entry): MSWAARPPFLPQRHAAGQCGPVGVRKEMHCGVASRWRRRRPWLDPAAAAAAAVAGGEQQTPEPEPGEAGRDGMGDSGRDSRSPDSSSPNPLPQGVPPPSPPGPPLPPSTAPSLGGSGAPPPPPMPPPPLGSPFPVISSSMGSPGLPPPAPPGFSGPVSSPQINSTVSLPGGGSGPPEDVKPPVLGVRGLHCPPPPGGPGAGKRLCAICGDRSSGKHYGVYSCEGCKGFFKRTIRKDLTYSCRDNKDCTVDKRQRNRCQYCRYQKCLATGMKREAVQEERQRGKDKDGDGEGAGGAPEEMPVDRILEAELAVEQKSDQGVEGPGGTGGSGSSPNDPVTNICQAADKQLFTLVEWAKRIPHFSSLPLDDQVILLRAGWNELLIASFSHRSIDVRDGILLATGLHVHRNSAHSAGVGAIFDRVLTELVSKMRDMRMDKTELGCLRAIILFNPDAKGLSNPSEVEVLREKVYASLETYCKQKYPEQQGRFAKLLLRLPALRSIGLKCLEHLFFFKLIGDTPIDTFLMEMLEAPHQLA

[3] = biological target: T3, Retinoic acid receptor RXR-gamma (Homo sapiens) (UniProt P48443); assay: Agonist activity at Gal4-LBD fused RXRgamma (unknown origin) expressed in HEK293T cells at 0.1 to 3 uM after 14 to 16 hrs in presence of RXR antagonist HX531 by dual-Glo luciferase reporter gene assay; format: cell-based
T3 sequence (whole entry): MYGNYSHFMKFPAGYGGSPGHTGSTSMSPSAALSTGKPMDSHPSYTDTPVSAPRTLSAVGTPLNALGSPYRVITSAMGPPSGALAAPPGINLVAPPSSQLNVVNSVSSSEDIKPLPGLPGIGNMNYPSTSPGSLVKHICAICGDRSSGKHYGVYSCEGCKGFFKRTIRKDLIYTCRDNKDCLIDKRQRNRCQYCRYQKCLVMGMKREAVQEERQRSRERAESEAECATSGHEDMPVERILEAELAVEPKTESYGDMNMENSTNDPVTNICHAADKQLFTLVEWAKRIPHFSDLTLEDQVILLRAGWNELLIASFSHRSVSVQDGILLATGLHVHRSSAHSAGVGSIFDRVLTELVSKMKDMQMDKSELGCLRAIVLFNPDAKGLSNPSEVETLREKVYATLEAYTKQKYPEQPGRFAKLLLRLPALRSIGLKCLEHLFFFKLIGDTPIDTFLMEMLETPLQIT

[4] = Agonist activity at full-length human RXR/LXR expressed in HEK293T cells at 10 uM after 14 to 16 hrs in presence of 1 uM T0901317 by dual-glo luciferase reporter gene assay relative to T0901317; format: cell-based; details: HEK-293T, read-out: Activity
Outline: (§2)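 Synergy format: the test compound was co-applied with the partner-receptor reference agonist at 1 μM, either T0901317 (RXR:LXR) or rosiglitazone (RXR:PPARγ). Relative synergistic activation was derived from three independent experiments, each in duplicate; mean reported.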

[5] = Agonist activity at full-length human RXR/LXR expressed in HEK293T cells at 10 uM after 14 to 16 hrs by dual-glo luciferase reporter gene assay relative to untreated control; format: cell-based; details: HEK-293T, read-out: Activity
Outline: (§3)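 RXR:LXR or RXR:PPARγ heterodimer reporter assay with test compound alone. Activation expressed relative to 0.1% DMSO vehicle. Three independent experiments, each in duplicate; mean reported.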

[6] = biological target: T4, Retinoic acid receptor RXR-gamma (Homo sapiens, UniProt P48443); assay: Agonist activity at Gal4-LBD fused RXRgamma (unknown origin) expressed in HEK293T cells after 14 to 16 hrs by dual-Glo luciferase assay; format: cell-based; outline: as §1
T4 sequence (P48443 whole entry): T3 sequence (whole entry)

[7] = Metabolic stability in Wistar rat liver microsomes at 10 uM preincubated for 5 mins followed by microsomes addition in presence of NADPH measured up to 60 mins by HPLC analysis; format: ADME, Microsome; details: 1 h
[8] = biological target: T5, Retinoic acid receptor RXR-alpha (Homo sapiens) (UniProt P19793); assay: Agonist activity at Gal4-LBD fused RXRalpha (unknown origin) expressed in HEK293T cells at 0.1 to 3 uM after 14 to 16 hrs in presence of RXR antagonist HX531 by dual-Glo luciferase reporter gene assay; format: cell-based
T5 sequence (whole entry): T1 sequence (P19793 whole entry)

Homo sapiens [9] = species: Homo sapiens; assay: Agonist activity at full-length human PPARgamma/RXR expressed in HEK293T cells at 10 uM after 14 to 16 hrs in presence of 1 uM rosiglitazone by dual-glo luciferase reporter gene assay relative to rosiglitazone; format: cell-based
Outline: (§4)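 RXR:PPARγ heterodimer reporter assay run with reference PPARγ agonist rosiglitazone (1 μM) co-applied. Read-out is mean relative synergistic activation, from three independent experiments each run in duplicate.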

[10] = biological target: T6, Retinoic acid receptor RXR-beta (Homo sapiens, UniProt P28702); assay: Agonist activity at Gal4-LBD fused RXRbeta (unknown origin) expressed in HEK293T cells after 14 to 16 hrs by dual-Glo luciferase assay; format: cell-based; outline: as §1
T6 sequence (P28702 whole entry): T2 sequence (whole entry)

Homo sapiens [11] = species: Homo sapiens; assay: Agonist activity at full-length human PPARgamma/RXR expressed in HEK293T cells at 10 uM after 14 to 16 hrs by dual-glo luciferase reporter gene assay relative to untreated control; format: cell-based
Outline: (§5)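 RXR:PPARγ heterodimer reporter assay in HEK293T cells with test compound alone. Mean relative activation is taken versus 0.1% DMSO, from three independent experiments each run in duplicate.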

[12] = Solubility of compound at 3 mg after 24 hrs by HPLC analysis; format: physicochemical
[13] = Agonist activity at full-length human RXR/LXR expressed in HEK293T cells at 5 uM after 14 to 16 hrs in presence of 1 uM T0901317 by dual-glo luciferase reporter gene assay relative to T0901317; format: cell-based; details: HEK-293T, read-out: Activity; outline: as §2
Homo sapiens [14] = species: Homo sapiens; assay: Agonist activity at full-length human PPARgamma/RXR expressed in HEK293T cells at 5 uM after 14 to 16 hrs by dual-glo luciferase reporter gene assay relative to untreated control; format: cell-based; outline: as §3
[15] = Agonist activity at full-length human RXR/LXR expressed in HEK293T cells at 5 uM after 14 to 16 hrs by dual-glo luciferase reporter gene assay relative to untreated control; format: cell-based; details: HEK-293T, read-out: Activity; outline: as §3
Homo sapiens [16] = species: Homo sapiens; assay: Agonist activity at full-length human PPARgamma/RXR expressed in HEK293T cells at 5 uM after 14 to 16 hrs in presence of 1 uM rosiglitazone by dual-glo luciferase reporter gene assay relative to rosiglitazone; format: cell-based; outline: as §2
Homo sapiens [17] = species: Homo sapiens; assay: Agonist activity at full-length human RXR/PPARgamma expressed in HEK293T cells at 1 uM after 14 to 16 hrs by dual-glo luciferase reporter gene assay relative to untreated control; format: cell-based; outline: as §3
[18] = Agonist activity at full-length human RXR/LXR expressed in HEK293T cells at 25 uM after 14 to 16 hrs by dual-glo luciferase reporter gene assay relative to untreated control; format: cell-based; details: HEK-293T, read-out: Activity; outline: as §3
[19] = Agonist activity at full-length human RXR/LXR expressed in HEK293T cells at 25 uM after 14 to 16 hrs in presence of 1 uM T0901317 by dual-glo luciferase reporter gene assay relative to T0901317; format: cell-based; details: HEK-293T, read-out: Activity; outline: as §2
[20] = biological target: T3, Retinoic acid receptor RXR-gamma (Homo sapiens); assay: Agonist activity at Gal4-LBD fused RXRgamma (unknown origin) expressed in HEK293T cells at 30 uM after 14 to 16 hrs by dual-Glo luciferase assay; format: cell-based
Homo sapiens [21] = species: Homo sapiens; assay: Agonist activity at full-length human PPARgamma/RXR expressed in HEK293T cells at 25 uM after 14 to 16 hrs by dual-glo luciferase reporter gene assay relative to untreated control; format: cell-based; outline: as §5
Homo sapiens [22] = species: Homo sapiens; assay: Agonist activity at full-length human PPARgamma/RXR expressed in HEK293T cells at 0.3 uM after 14 to 16 hrs in presence of 1 uM rosiglitazone by dual-glo luciferase reporter gene assay relative to rosiglitazone; format: cell-based; outline: as §4
[23] = Agonist activity at full-length human RXR/LXR expressed in HEK293T cells at 0.3 uM after 14 to 16 hrs in presence of 1 uM T0901317 by dual-glo luciferase reporter gene assay relative to T0901317; format: cell-based; details: HEK-293T, read-out: Activity; outline: as §2
[24] = Agonist activity at full-length human RXR/LXR expressed in HEK293T cells at 0.3 uM after 14 to 16 hrs by dual-glo luciferase reporter gene assay relative to untreated control; format: cell-based; details: HEK-293T, read-out: Activity; outline: as §3
Homo sapiens [25] = species: Homo sapiens; assay: Agonist activity at full-length human PPARgamma/RXR expressed in HEK293T cells at 0.3 uM after 14 to 16 hrs by dual-glo luciferase reporter gene assay relative to untreated control; format: cell-based; outline: as §5
[26] = Agonist activity at full-length human RXR/LXR expressed in HEK293T cells at 1 uM after 14 to 16 hrs by dual-glo luciferase reporter gene assay relative to untreated control; format: cell-based; details: HEK-293T, read-out: Activity; outline: as §3

With `O=C(O)Cc1ccc(-c2cc(C(F)(F)F)cc(C(F)(F)F)c2)cc1` the EC50 [1] was 80 nM, the Activity [2] was “inactive” and the Activity [3] was “inactive”. The activity at 10 µM [4] was 127%, the activity at 10 µM [5] was 132% and the EC50 [6] was 220 nM. The Stability [7] was “Stable”, the Activity [8] was “inactive” and the Activity (Homo sapiens [9]) was 154%. It also gave an EC50 [10] of 150 nM, an Activity (Homo sapiens [11]) of 267% and a solubility at 24 h [12] of 1.15 µg/mL (≈ 3.3 µM).
Compound `CC(C)(C)c1cc(-c2ccc(CC(=O)O)cc2)cc(C(C)(C)C)c1` has an activity at 5 µM [13] of 82%, an EC50 [1] of 470 nM and an Activity (Homo sapiens [14]) of 173%. The Activity [2] was “inactive”, the Activity [3] was “inactive” and the activity at 5 µM [15] was 89%. For the same compound, the EC50 [6] was 3300 nM, the Activity (Homo sapiens [16]) was 108% and the Activity [8] was “inactive”. For the same compound, the EC50 [10] was 800 nM.
For `CN(CCOc1ccc(CC2SC(=O)NC2=O)cc1)c1ccccn1` (stereo not given), the Activity (Homo sapiens [17]) was 224%.
`O=C(O)c1cccc(-c2cc(Cl)cc(Cl)c2)c1` gave an EC50 [1] of 15500 nM, an activity at 25 µM [18] of 67% and an EC50 [10] of 13100 nM. The activity at 25 µM [19] was 42%, the Activity [20] was “inactive” and the Activity (Homo sapiens [21]) was 82%.
For `C=C(c1ccc(C(=O)O)cc1)c1cc2c(cc1C)C(C)(C)CCC2(C)C` [BEXAROTENE], the Activity (Homo sapiens [22]) was 423%, the activity at 0.3 µM [23] was 665% and the activity at 0.3 µM [24] was 200%. The solubility at 24 h [12] was 0.3 µg/mL (≈ 0.861 µM) and the Activity (Homo sapiens [25]) was 330%.
With `O=S(=O)(c1ccccc1)N(CC(F)(F)F)c1ccc(C(O)(C(F)(F)F)C(F)(F)F)cc1` [T091317] the activity at 1 µM [26] was 380%.
